Most compounds without a hit are left out; they make up all but 3% or so of the library.
MC4R antag cAMP: human MC4R antagonism in cAMP assay. MC4R-expressing cells, MTII-stimulated cAMP, LANCE TR-FRET. AID 540295. inhibition, % at 6.5 µM. hit rate 0.48% among 360,000;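 active = inhibition above its plate's cutoff, the mean of tested wells on that plate plus 3 SD, cut at about 29% in these data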
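Material: human MC4R-expressing U2OS cells. Probe or stimulus: Melanotan II challenge. Dosing: 6.5 µM single dose. Times: 30-min compound, 1-h challenge, 1-h detection, room temperature. Technique: TR-FRET with Eu-cAMP and labeled anti-cAMP, 671 nm. Replication: singlicate.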
MC4R ag barr: activates human MC4R beta-arrestin recruitment; AID 540308; activation, % at 8.9 µM; P32245; U2OS MC4R beta-arrestin complementation, luminescence; percent of melanotan II response, DMSO zero; hit rate 0.98% among 360,000;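 active = activation above a per-plate cutoff, the mean activation of sample wells on that plate plus 3 SD, cut at about 8% in these data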
PfGluPho inh: PfG6PD (Plasmodium falciparum) enzyme inhibition. AID 504690. hit rate 0.78% among 350,000. inhibition, % at 20 µM. PfGluPho enzyme, NADPH resazurin-diaphorase fluorescence;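 active = inhibition reaching at least a set limit at 20 µM in the primary screen, cut at about 59% in these data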
Beta2AR agonist: human beta-2 adrenergic receptor agonism by FAP; Am2.2-beta2AR cells, FAP receptor internalization, flow cytometry; response, % (no concentration beside the values); hit rate 0.43% among 340,000; AID 504454;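 active = response above a set limit, near 3 SD of response in nonfluorescent compounds, cut at about 42% in these data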
Target sequence (P07550 whole entry, looked up): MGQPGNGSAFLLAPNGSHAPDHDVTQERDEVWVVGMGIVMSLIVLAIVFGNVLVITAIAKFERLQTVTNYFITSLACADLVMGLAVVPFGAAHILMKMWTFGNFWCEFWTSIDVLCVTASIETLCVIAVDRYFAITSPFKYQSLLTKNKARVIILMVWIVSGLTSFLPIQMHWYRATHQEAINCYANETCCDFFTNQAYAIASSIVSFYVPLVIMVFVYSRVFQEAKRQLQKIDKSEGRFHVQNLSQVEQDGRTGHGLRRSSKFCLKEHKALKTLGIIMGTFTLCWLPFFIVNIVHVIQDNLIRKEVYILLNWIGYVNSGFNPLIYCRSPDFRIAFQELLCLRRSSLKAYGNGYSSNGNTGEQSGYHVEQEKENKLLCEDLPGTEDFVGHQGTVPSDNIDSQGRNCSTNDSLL
ABHD5-PLIN5 inh: inhibitors of human ABHD5-perilipin-5 interaction. Q00G26+Q8WTS1. AID 602281. inhibition, % at 4 µM. Split G. princeps luciferase complementation, luminescence, 4 h. hit rate 0.78% among 360,000;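 active = inhibition above the mean inhibition across every tested compound plus 3 SD, cut at about 22% in these data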
ABHD5-PLIN5 conf: ABHD5-PLIN5 interaction inhibition, confirmed; shares compounds with ABHD5-PLIN5 inh; biochemical ABHD5-PLIN5 interaction, luminescence; AID 651612; hit rate 67% among 2,200; inhibition, % at 4 µM; in the data active = inhibition above about 23%
HNF4 split-luc: active in HNF4 split-luciferase counter-screen for ABHD5-PLIN5 inhibitors | shares compounds with ABHD5-PLIN5 inh | HNF4 dimerization, luminescence, biochemical | inhibition, % at 4 µM | hit rate 77% among 2,200;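 active = mean inhibition across replicate wells exceeding the computed hit threshold, cut at about 13% in these data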;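 also: light from luciferase halves that rejoin when HNF4 fusion proteins dimerize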
Numbers stand for hits; - = inactive; . = no result shown.

SMILES	MC4R antag cAMP	MC4R ag barr	PfGluPho inh	Beta2AR agonist	ABHD5-PLIN5 inh	ABHD5-PLIN5 conf	HNF4 split-luc
O=C1Nc2ccccc2/C1=C/c1ccccc1F	-	-	-	-	26.8	44.1	40.6
CCN(CC)c1ccc(NC(=O)c2ccccc2F)cc1S(=O)(=O)Nc1ccccc1OC	-	-	-	-	-	.	.
Cc1ccc(NCc2nc3ccccc3n2CCOc2ccccc2)cc1	-	-	-	-	25.5	-	-
COc1ccc(/C=C/C(=O)c2ccccc2)cc1Cn1nnc2ccccc21	-	-	-	-	30.8	72.8	65.8
CN(C)c1ccc(C=c2c3ccccc3n3c2c2c([n+]3C)CCCC2)cc1	-	-	-	-	29.4	27.7	36.1
CCOC(=O)Cn1c(=NC(=O)c2cc(-c3cccs3)nc3ccccc23)sc2cc(S(N)(=O)=O)ccc21	-	-	-	-	-	.	.
O=C(CSc1n[nH]c(-c2ccccc2)n1)NC(=O)NCc1ccco1	-	-	-	-	23	-	-
O=C1C=CC(O)C2(CO)OC12 (configuration not stated)	-	-	-	.	67.2	90.6	91.0
CCOc1ccc(N(CC(=O)Nc2ccc(C)cc2)S(=O)(=O)c2c(C)noc2C)cc1	-	-	-	-	-	.	.
C#CCOCCOCCOCCNc1nc(N2CCN(C(=O)CCCCCCCCCCNC(=O)[C@@H](CCSC)n3cc(CCO)nn3)CC2)nc(N2CCN(C(=O)CCCCCCCCCCNC(=O)[C@H](CCSC)n3cc(CCO)nn3)CC2)n1	-	-	-	-	44	-	-
C#CCOCCOCCOCCNc1nc(N2CCN(C(=O)CCCCCCCCCCNC(=O)[C@H](CCCCN)n3cc(CCCC(=O)O)nn3)CC2)nc(N2CCN(C(=O)CCCCCCCCCCNC(=O)[C@@H]([C@H](C)O)n3cc(C)nn3)CC2)n1	-	-	-	-	37	-	-
COc1cc(C(=O)N(C)CC(=O)Nc2cccc(F)c2)ccc1OCc1ccccc1	-	-	-	-	-	.	.
Cc1cccc(C)c1NC(=O)C(c1ccccc1F)n1c(=O)c(-c2ccco2)nc2ccccc21 (configuration not stated)	.	.	.	.	86	76	28
c1ccc(CN2CCC(N3CCC(N4CCCCCC4)CC3)CC2)cc1	-	-	-	-	-	.	.
Cc1ccc(-c2cc(C(=O)N/N=C/C(Br)=C/c3ccccc3)n[nH]2)o1	-	-	-	-	26.5	-	39.1
Cc1ccc(/C=C2\C(=O)Nc3ccccc32)o1	-	-	-	-	24.4	-	39.7
O=CC1=C(c2ccccc2)Oc2ccccc2O1	-	-	-	67	30	73	31
COc1cc(/C=C/C(=O)c2ccc(F)cc2)cc(OC)c1OC	-	-	-	-	37.6	68.0	53.4
CC(=O)c1cccc(NC(=O)NC2CC(=O)N(c3ccc4c(c3)OCCO4)C2)c1 (configuration not stated)	-	-	-	-	-	.	.
Cc1ccc(N2CCN(C(=S)Nc3ccccc3)CC2)cc1	-	-	-	-	-	.	.
Cc1ccc(C(C)C)cc1OCC(=O)N1CCN(C(=O)c2ccco2)CC1	-	-	-	-	24	-	-
COc1ccc(/C=C/C(=O)c2cc(F)ccc2OC(=O)c2ccc(OC)c(OC)c2)cc1OC	-	-	-	-	46.0	76.6	52.4
Cc1ccc(S(=O)(=O)Oc2ccccc2/C=N/Nc2ccc(C(=O)O)cc2)cc1	-	-	-	-	-	.	.
CCOC(=O)c1c(C)[nH]c(C)c1C(=O)COC(=O)c1ccc(S(=O)(=O)N(CC)CC)cc1	-	-	-	-	-	.	.
COC(=O)c1ccc2c(c1)C(C)(C)C(/C=C/c1ccccc1O)=[N+]2C	-	-	-	62.0	63.6	98.3	94.9
SMILES	MC4R antag cAMP	MC4R ag barr	PfGluPho inh	Beta2AR agonist	ABHD5-PLIN5 inh	ABHD5-PLIN5 conf	HNF4 split-luc
CCOc1ccc(C(=O)CCN2CCCCC2)cc1	-	-	-	-	-	.	.
COCCCn1c(SCc2cccc(C(F)(F)F)c2)nc2cc(OC)c(OC)cc2c1=N	-	-	-	-	-	.	.
CC(=O)c1ccc2noc(-c3ccc(C)cc3)c2c1	-	-	-	-	29.0	-	22.0
Oc1c(Cl)cc(Oc2cc(Cl)c(O)c(CN3CCOCC3)c2)cc1CN1CCOCC1	-	-	-	-	-	.	.
Cc1[nH]c2ccccc2c1/C=C/C(=O)c1ccccc1	-	-	-	-	-	.	.
O=C(O)c1cccc(Nc2cc(Cl)c3nonc3c2[N+](=O)[O-])c1	-	-	-	-	29	58	95
COc1cc(-c2cnc3c(NC=O)cc(-c4ccccc4Cl)cn23)cc(OC)c1OC	-	-	.	.	-	.	.
COC(=O)[C@]1(Cc2ccccc2)N[C@H](c2ccc(-c3ccc4c(c3)OCO4)cc2)[C@@H]2C(=O)N(C)C(=O)[C@@H]21	-	-	-	-	-	.	.
O=C(COC(=O)c1ccc(NC(=O)C2CC=CCC2C(=O)O)cc1)c1ccccc1 (configuration not stated)	-	-	-	-	-	.	.
C[C@@H]1CCC[C@]2(O[C@@H](CCO)C[C@@H](O)[C@@H]2O)O1	-	-	-	-	-	.	.
O=c1sc(N2CCN(c3ccccc3F)CC2)nc2ccsc12	-	-	-	-	-	.	.
O=C(C=Cc1ccccc1)c1c[nH]c2ccccc2c1=O	-	-	-	-	27.4	73.6	62.9
C#CCOCCOCCOCCNc1nc(N2CCN(C(=O)CCCCCCCCCCNC(=O)[C@H]([C@@H](C)CC)n3cc(CCCCCN)nn3)CC2)nc(N2CCN(C(=O)CCCCCCCCCCNC(=O)[C@H](CCCCN)n3cc(CCCC(=O)O)nn3)CC2)n1	-	-	-	-	39	-	-
CC1CC(=Cc2ccc([N+](=O)[O-])cc2)C(=O)O1 (configuration not stated)	-	-	-	-	-	.	.
Cc1ccc(CNC(=O)CCc2nnc(Cc3ccc(-c4ccccc4)cc3)o2)o1	-	-	-	-	28.1	-	-
Cc1c(NS(=O)(=O)c2cccc(C(=O)NCc3ccc(Cl)cc3)c2)c(=O)n(-c2ccccc2)n1C	-	-	-	-	-	.	.
C=CCSc1nc2ccccc2n1C(=O)/C=C/c1ccc(OC)c(OC)c1	-	-	-	-	-	.	.
Cc1ccc(CC2(OCCN(C)C)CCC(C(C)(C)C)CC2)cc1 (configuration not stated)	-	-	-	-	26.4	30.2	-
C=CCNC(=S)N/N=C/c1ccc(-c2cc(Cl)ccc2Cl)o1	-	-	-	-	-	.	.
Cc1ccc(C(=O)/C=C/c2ccc3ncccc3c2)cc1	-	-	-	-	37.6	78.0	78.2
O=C(NCc1ccccc1)C(c1cccc2ccccc12)n1c(=O)c(-c2ccco2)nc2ccccc21 (configuration not stated)	.	.	.	.	58.5	96.9	33.6
COc1cc(/C=N/N=C(N)N)ccc1OCc1ccc(Cl)cc1	-	-	-	-	24	-	-
CC(=O)Nc1ccc(NC(=O)CSc2nc(=O)n(Cc3cccnc3)c3c2CCC3)cc1	-	-	-	-	-	.	.
O=C(O)c1ccc(C2NCC(c3ccccc3Cl)c3c2[nH]c2ccccc32)cc1 (configuration not stated)	-	-	-	-	-	.	.

Assay outcomes deposited in PubChem by several laboratories.
